In ChEMBL document CHEMBL1128357, “Synthesis and biological properties of water-soluble p-boronophenylalanine derivatives. Relationship between water solubility, cytotoxicity, and cellular uptake” (J Med Chem, 1995):
Values after ≈ are worked out from the molar mass of the structure shown.

Tests used:
[1] = Solubility in water at room temperature; format: physicochemical; conditions: read-out: S
Summary of the method: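 Excess boron compound was dissolved, and the undissolved material was removed by membrane filtration. Boron concentration of the saturated solution was measured by ICP-AES. Three replicates, mean ± SE.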

B16 = test: Cytotoxicity of compound towards B-16 melanoma cells, expressed as survival ratio of cells; format: functional, Mus musculus
TIG-1-20 = test: Cytotoxicity of compound towards TIG-1-20 hybrobrast cells, expressed as survival ratio of cells; format: functional, Homo sapiens

| SMILES | solubility [1] [mM] | Survival ratio (B16) [%] | Survival ratio (TIG-1-20) [%] |
| --- | --- | --- | --- |
| NC(Cc1ccc(B(O)O)cc1)C(=O)O (configuration not stated) | 7.7 (≈ 1.61 mg/mL) | 20 | 20 |
| NC(Cc1ccc(B(O)O)cc1)C(=O)NC(COC(CO)CO)COC(CO)CO (configuration not stated) | 1200 (≈ 516 mg/mL) | 62 | 73 |
| NC(Cc1ccc(B(O)O)cc1)C(=O)NC(CO)CO (configuration not stated) | 660 (≈ 186 mg/mL) | 60 | 71 |
| NC(Cc1ccc(B(O)O)cc1)C(=O)NCCO (configuration not stated) | 600 (≈ 151 mg/mL) | 60 | 66 |
